Converted amounts (≈) assume the structure as drawn. Numbered stars: 1 amine (or outer) side, 2 acyl side, 3 side chain; on linkers, the order of the positions; unused ones are H or OH. Peptide text beside a SMILES is read from it. * marks the point of attachment. Piperazinyl(4-(2,3-Cl2Ph)) = Clc1cccc(N2CCN(*)CC2)c1Cl; Thiocarbamoyl(N-4-ClPh) = S=C(Nc1ccc(Cl)cc1)*; Thiocarbamoyl(4-MeOPh) = COc1ccc(NC(=S)*)cc1; X1 = Fc1ccc2c(C3CCN(*)CC3)noc2c1; NH(2-F-phenyl) = Fc1ccccc1N*; CO = O=C([*:1])[*:2]; OcHex = C1CCC(O*)CC1
Assays:
Format in all cases: functional
Aspergillus flavus [1] = assay: Antifungal activity against Aspergillus flavus at 30 ug/ml after 72 hrs by agar well diffusion method; details: read-out: DIZ
In short: (§1)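 Fungal well diffusion. Inocula were subcultured in nutrient broth for one day, then spread on solidified medium. Compounds were made as a 1 mg/mL DMSO stock and diluted to 30 µg/mL final. Each 6 mm well got 0.1 mL. Controls were bavistin (reference) and DMSO (negative). Plates stood for 3 days at room temperature. Inhibition zone was measured in mm as the mean of three determinations.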

Staphylococcus aureus [2] = assay: Antibacterial activity against coagulase-positive Staphylococcus aureus at 30 ug/ml after 24 hrs by agar well diffusion method; details: read-out: DIZ
In short: (§2)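 Agar well diffusion. Inocula were grown in nutrient broth at 37 °C for 24 h, then subcultured in nutrient broth at room temperature. Compounds were made as a 1 mg/mL DMSO stock and diluted to 30 µg/mL final. Nutrient agar plates were spread-inoculated and 6 mm wells each got 0.1 mL. Controls were amoxicillin (reference) and DMSO (negative). Incubation was 24 h at 37 °C. Inhibition zone was measured in mm as the mean of three determinations.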

Fusarium oxysporum [3] = assay: Ratio of bavistin MIC to compound MIC for Fusarium oxysporum after 72 hrs by microdilution method
Xanthomonas oryzae [4] = assay: Antibacterial activity against Xanthomonas oryzae at 30 ug/ml after 24 hrs by agar well diffusion method; details: read-out: DIZ
Aspergillus niger [5] = assay: Ratio of bavistin MIC to compound MIC for Aspergillus niger after 72 hrs by microdilution method
Klebsiella pneumoniae [6] = assay: Antibacterial activity against Klebsiella pneumoniae at 30 ug/ml after 24 hrs by agar well diffusion method; details: read-out: DIZ; in short: as §2
Aspergillus niger [7] = assay: Antifungal activity against Aspergillus niger at 30 ug/ml after 72 hrs by agar well diffusion method; details: read-out: DIZ; in short: as §1
Aspergillus flavus [8] = assay: Antifungal activity against Aspergillus flavus after 72 hrs by microdilution method
Aspergillus niger [9] = assay: Antifungal activity against Aspergillus niger after 72 hrs by microdilution method
Aspergillus flavus [10] = assay: Ratio of bavistin MIC to compound MIC for Aspergillus flavus after 72 hrs by microdilution method
Fusarium oxysporum [11] = assay: Antifungal activity against Fusarium oxysporum after 72 hrs by microdilution method
Fusarium oxysporum [12] = assay: Antifungal activity against Fusarium oxysporum at 30 ug/ml after 72 hrs by agar well diffusion method; details: read-out: DIZ; in short: as §1
Escherichia coli [13] = assay: Antibacterial activity against Escherichia coli at 30 ug/ml after 24 hrs by agar well diffusion method; details: read-out: DIZ; in short: as §2
Xanthomonas oryzae [14] = assay: Antibacterial activity against Xanthomonas oryzae after 24 hrs by microdilution method
Escherichia coli [15] = assay: Antibacterial activity against Escherichia coli after 24 hrs by microdilution method
Klebsiella pneumoniae [16] = assay: Antibacterial activity against Klebsiella pneumoniae after 24 hrs by microdilution method
Staphylococcus aureus [17] = assay: Antibacterial activity against coagulase-positive Staphylococcus aureus after 24 hrs by microdilution method

| SMILES | zone of inhibition at 30 µg/mL (Aspergillus flavus [1]) [mm] | zone of inhibition at 30 µg/mL (Staphylococcus aureus [2]) [mm] | Ratio (Fusarium oxysporum [3]) | zone of inhibition at 30 µg/mL (Xanthomonas oryzae [4]) [mm] | Ratio (Aspergillus niger [5]) | zone of inhibition at 30 µg/mL (Klebsiella pneumoniae [6]) [mm] | zone of inhibition at 30 µg/mL (Aspergillus niger [7]) [mm] | MIC (Aspergillus flavus [8]) [µg/mL] | MIC (Aspergillus niger [9]) [µg/mL] | Ratio (Aspergillus flavus [10]) | MIC (Fusarium oxysporum [11]) [µg/mL] | zone of inhibition at 30 µg/mL (Fusarium oxysporum [12]) [mm] | zone of inhibition at 30 µg/mL (Escherichia coli [13]) [mm] | MIC (Xanthomonas oryzae [14]) [µg/mL] | MIC (Escherichia coli [15]) [µg/mL] | MIC (Klebsiella pneumoniae [16]) [µg/mL] | MIC (Staphylococcus aureus [17]) [µg/mL] |
| --- | --- | --- | --- | --- | --- | --- | --- | --- | --- | --- | --- | --- | --- | --- | --- | --- | --- |
| CC(C)[C@H](NC(=O)CNC(=O)[C@@H]1CCCN1C(=O)[C@H](Cc1ccccc1)NC(=O)CNC(=O)[C@H](CCC(=O)OC1CCCCC1)NC(=O)CNC(=O)Nc1ccccc1F)C(=O)NCC(=O)N[C@H](C(=O)N1CCC[C@H]1C(=O)NCC(=O)N[C@H](C(=O)NCC(=O)N[C@@H](Cc1ccccc1)C(=O)N1CCC[C@H]1C(=O)NCC(=O)N[C@@H](Cc1ccccc1)C(=O)NCC(=O)N[C@@H](Cc1ccccc1)C(=O)N1CCC[C@H]1C(=O)NCC(=O)N[C@H](C(=O)NCC(=O)N[C@H](C(=O)N1CCC[C@H]1C(=O)NCC(=O)N[C@H](C(=O)NCC(=O)N[C@@H](Cc1ccccc1)C(=O)N1CCC[C@H]1C(=O)N1CCN(c2cccc(Cl)c2Cl)CC1)C(C)C)C(C)C)C(C)C)C(C)C)C(C)C ({NH(2-F-phenyl)-CO}-GE(OcHex)GFPGVGVPGVGFPGFGFPGVGVPGVGFP-{Piperazinyl(4-(2,3-Cl2Ph))}) | 42 | 20 | 10 | 19 | 10 | 21 | 48 | 1.75 (≈ 0.551 µM) | 2 (≈ 0.629 µM) | 10 | 2 (≈ 0.629 µM) | 43 | 22 | – | – | – | – |
| CC(C)[C@H](NC(=O)CNC(=O)[C@@H]1CCCN1C(=O)[C@H](Cc1ccccc1)NC(=O)CNC(=O)[C@H](CCC(=O)OC1CCCCC1)NC(=O)CNC(=O)Nc1ccccc1F)C(=O)NCC(=O)N[C@H](C(=O)N1CCC[C@H]1C(=O)NCC(=O)N[C@H](C(=O)NCC(=O)N[C@H](C(=O)N1CCC[C@H]1C(=O)NCC(=O)N[C@H](C(=O)NCC(=O)N[C@H](C(=O)N1CCC[C@H]1C(=O)NCC(=O)N[C@@H](Cc1ccccc1)C(=O)NCC(=O)N[C@@H](Cc1ccccc1)C(=O)N1CCC[C@H]1C(=O)NCC(=O)N[C@@H](Cc1ccccc1)C(=O)NCC(=O)N[C@@H](Cc1ccccc1)C(=O)N1CCC[C@H]1C(=O)N1CCC(c2noc3cc(F)ccc23)CC1)C(C)C)C(C)C)C(C)C)C(C)C)C(C)C ({NH(2-F-phenyl)-CO}-GE(OcHex)GFPGVGVPGVGVPGVGVPGFGFPGFGFP-X1) | 43 | 22 | 10 | 21 | 10 | 22 | 46 | 1.25 (≈ 0.395 µM) | 1.25 (≈ 0.395 µM) | 10 | 1.5 (≈ 0.474 µM) | 44 | 24 | – | – | – | – |
| COc1ccc(NC(=S)NCC(=O)N[C@@H](CCC(=O)OC2CCCCC2)C(=O)NCC(=O)N[C@@H](Cc2ccccc2)C(=O)N2CCC[C@H]2C(=O)NCC(=O)N[C@H](C(=O)NCC(=O)N[C@H](C(=O)N2CCC[C@H]2C(=O)NCC(=O)N[C@H](C(=O)NCC(=O)N[C@@H](Cc2ccccc2)C(=O)N2CCC[C@H]2C(=O)NCC(=O)N[C@@H](Cc2ccccc2)C(=O)NCC(=O)N[C@@H](Cc2ccccc2)C(=O)N2CCC[C@H]2C(=O)NCC(=O)N[C@H](C(=O)NCC(=O)N[C@H](C(=O)N2CCC[C@H]2C(=O)NCC(=O)N[C@H](C(=O)NCC(=O)N[C@@H](Cc2ccccc2)C(=O)N2CCC[C@H]2C(=O)N2CCN(c3cccc(Cl)c3Cl)CC2)C(C)C)C(C)C)C(C)C)C(C)C)C(C)C)C(C)C)cc1 ({Thiocarbamoyl(4-MeOPh)}-GE(OcHex)GFPGVGVPGVGFPGFGFPGVGVPGVGFP-{Piperazinyl(4-(2,3-Cl2Ph))}) | 37 | 14 | 10 | 13 | 10 | 15 | 42 | 2.75 (≈ 0.858 µM) | 2.75 (≈ 0.858 µM) | 10 | 3.25 (≈ 1.01 µM) | 38 | 15 | – | – | – | – |
| COc1ccc(NC(=S)NCC(=O)N[C@@H](CCC(=O)OC2CCCCC2)C(=O)NCC(=O)N[C@@H](Cc2ccccc2)C(=O)N2CCC[C@H]2C(=O)NCC(=O)N[C@H](C(=O)NCC(=O)N[C@H](C(=O)N2CCC[C@H]2C(=O)NCC(=O)N[C@H](C(=O)NCC(=O)N[C@H](C(=O)N2CCC[C@H]2C(=O)NCC(=O)N[C@H](C(=O)NCC(=O)N[C@H](C(=O)N2CCC[C@H]2C(=O)NCC(=O)N[C@@H](Cc2ccccc2)C(=O)NCC(=O)N[C@@H](Cc2ccccc2)C(=O)N2CCC[C@H]2C(=O)NCC(=O)N[C@@H](Cc2ccccc2)C(=O)NCC(=O)N[C@@H](Cc2ccccc2)C(=O)N2CCC[C@H]2C(=O)N2CCC(c3noc4cc(F)ccc34)CC2)C(C)C)C(C)C)C(C)C)C(C)C)C(C)C)C(C)C)cc1 ({Thiocarbamoyl(4-MeOPh)}-GE(OcHex)GFPGVGVPGVGVPGVGVPGFGFPGFGFP-X1) | 38 | 15 | 10 | 14 | 10 | 16 | 43 | 2 (≈ 0.626 µM) | 2 (≈ 0.626 µM) | 10 | 2 (≈ 0.626 µM) | 39 | 17 | – | – | – | – |
| O=C(CNC(=S)Nc1ccc(Cl)cc1)N[C@@H](Cc1ccccc1)C(=O)NCC(=O)N[C@@H](Cc1ccccc1)C(=O)N1CCC[C@H]1C(=O)N1CCN(c2cccc(Cl)c2Cl)CC1 ({Thiocarbamoyl(N-4-ClPh)}-GFGFP-{Piperazinyl(4-(2,3-Cl2Ph))}) | 30 | 30 | – | 33 | – | 32 | 34 | 6.5 (≈ 7.17 µM) | 5 (≈ 5.52 µM) | – | 6.25 (≈ 6.9 µM) | 31 | 32 | 6.75 (≈ 7.45 µM) | 6.75 (≈ 7.45 µM) | 5 (≈ 5.52 µM) | 6.25 (≈ 6.9 µM) |
| CC(C)[C@H](NC(=O)CNC(=S)Nc1ccc(Cl)cc1)C(=O)NCC(=O)N[C@H](C(=O)N1CCC[C@H]1C(=O)N1CCC(c2noc3cc(F)ccc23)CC1)C(C)C ({Thiocarbamoyl(N-4-ClPh)}-GVGVP-X1) | 30 | 28 | – | 32 | – | 30 | 34 | 6.75 (≈ 8.44 µM) | 6 (≈ 7.51 µM) | – | 8 (≈ 10 µM) | 31 | 31 | 8 (≈ 10 µM) | 8.75 (≈ 10.9 µM) | 6.5 (≈ 8.13 µM) | 8 (≈ 10 µM) |
| CC(C)[C@H](NC(=O)CNC(=S)Nc1ccc(Cl)cc1)C(=O)NCC(=O)N[C@H](C(=O)N1CCC[C@H]1C(=O)N1CCN(c2cccc(Cl)c2Cl)CC1)C(C)C ({Thiocarbamoyl(N-4-ClPh)}-GVGVP-{Piperazinyl(4-(2,3-Cl2Ph))}) | 24 | 26 | – | 31 | – | 24 | 32 | 7.75 (≈ 9.56 µM) | 6.75 (≈ 8.33 µM) | – | 8.75 (≈ 10.8 µM) | 29 | 29 | 8.75 (≈ 10.8 µM) | 9.5 (≈ 11.7 µM) | 7 (≈ 8.64 µM) | 9 (≈ 11.1 µM) |
